In the library only some 2.2% were active in any assay of this set; here they are far more common.
Tn6 DDE FP = inhibitors of Tn6 peptide binding to human fibrin DD(E); Fibrin DD(E) TRITC-Tn6 fluorescence polarization displacement; AID 720509; 370,000 compounds, 0.21% hits; inhibition, % at 8.3 µM;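 active = inhibition above a per-campaign cutoff: mean of compounds within control limits plus 3 SD, cut at about 15% in these data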
Target sequence (P02675 whole entry, looked up): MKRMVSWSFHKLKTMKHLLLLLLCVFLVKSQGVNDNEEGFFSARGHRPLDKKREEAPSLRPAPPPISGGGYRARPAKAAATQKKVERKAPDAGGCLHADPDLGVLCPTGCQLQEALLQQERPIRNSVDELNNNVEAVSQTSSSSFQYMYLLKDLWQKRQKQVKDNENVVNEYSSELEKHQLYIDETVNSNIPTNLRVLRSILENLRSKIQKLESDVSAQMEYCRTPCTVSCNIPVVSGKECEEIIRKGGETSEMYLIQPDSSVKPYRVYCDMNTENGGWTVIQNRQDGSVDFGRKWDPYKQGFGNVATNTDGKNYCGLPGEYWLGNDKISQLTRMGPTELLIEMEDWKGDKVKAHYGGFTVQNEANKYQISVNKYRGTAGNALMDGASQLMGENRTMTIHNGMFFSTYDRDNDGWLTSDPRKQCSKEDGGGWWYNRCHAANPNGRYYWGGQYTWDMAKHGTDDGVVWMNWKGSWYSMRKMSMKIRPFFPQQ
Neddyl block = inhibitors of human cullin neddylation | P61081+Q13564 | TR-FRET cullin neddylation, biochemical | calls only at 25 µM | 360,000 compounds, 0.58% hits; in the data active = inhibition above about 36%
DDE Tn7 FP inh = DD(E)-Tn7 binding inhibition, primary FP screen; P02675; FP displacement of FITC-Tn7 peptide from fibrin DD(E); 0% = median of compound wells per plate; inhibition, % at 8.3 µM; 370,000 compounds, 0.13% hits;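 active = inhibition above the mean of compounds falling within the control limits plus 3 SD of them, cut at about 14% in these data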
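Assay system: human fibrin DD(E). Input: DD(E) 2 µM final. Medium: Tris buffer with calcium and detergent, pH 7.8. Compound dosing: single point at 8.3 µM. Timing: 10 min plus 3 h, room temperature. Technique: fluorescence polarization of the labelled Tn7 tracer. Read-out: percent inhibition. Replicates: singlicate testing.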
proKLK7 act = proKLK7 (human) activation, primary screen; P49862; 370,000 compounds, 0.9% hits; activation, % at 7 µM; purified proKLK7, EDANS-DABCYL substrate fluorescence; 100% is mature enzyme control, 0% vehicle;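 active = activation above the mean of all tested compounds plus 3 SD, computed per campaign excluding outliers beyond control limits, cut at about 13% in these data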
Target sequence (P49862 whole entry, looked up): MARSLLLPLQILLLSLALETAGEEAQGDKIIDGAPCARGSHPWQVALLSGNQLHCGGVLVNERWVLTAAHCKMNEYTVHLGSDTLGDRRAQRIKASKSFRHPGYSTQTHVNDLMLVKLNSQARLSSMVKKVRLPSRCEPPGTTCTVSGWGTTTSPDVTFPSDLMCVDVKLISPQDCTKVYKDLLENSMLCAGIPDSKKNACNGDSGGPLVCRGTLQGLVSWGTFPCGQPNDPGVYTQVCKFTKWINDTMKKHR
MT1-MMP act inh = inhibitors of human MT1-MMP activation; HT1080 RFP-PRO-GFP cells, GFP/RFP ratio fluorescence, overnight; percent of plate control window, DMSO zero; GFP/RFP ratio change, % at 20 µM; 360,000 compounds, 0.061% hits; P50281;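 active = GFP/RFP ratio change of at least 30% with cell ATP level not reduced by more than half and red fluorescence within 50% of control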
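Read-out: GFP/RFP fluorescence ratio; Test system: RFP-PRO-GFP reporter HT1080 cells; Compound dosing: single-point 20 µM compound, 1% DMSO; Times: overnight compound exposure at 37 °C.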
SKN-1 block = C. elegans SKN-1 inhibition; C. elegans VP596 Pgst-4::GFP/RFP ratio, acrylamide-induced, 24 h; inhibition, % at 21.8 µM; 360,000 compounds, 0.49% hits; AID 624304;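 active = interference check ratio from 0.5 to 1.5 plus GFP to RFP signal ratio inhibition reaching or exceeding a fixed threshold, cut at about 30% in these data, passing the limit was not always enough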
proKLK7 act conf = proKLK7 activation, confirmation; shares compounds with proKLK7 act; purified proKLK7, EDANS-DABCYL substrate fluorescence; scaled: vehicle 0, mature enzyme 100; activation, % at 7 µM; 3,200 compounds, 68% hits;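 active = activation, as change over the incubation, above the mean of all tested compounds plus 3 SD, cut at about 13% in these data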
EDANS interfere = fluorescence interference counter-screen for KLK7 activators | activation, % at 7 µM | EDANS-DABCYL substrate fluorescence interference, no enzyme, 4 h; solvent 0%, active enzyme control 100% | 3,200 compounds, 80% hits | shares compounds with proKLK7 act | AID 686952;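 active = activation above the all-compound mean plus 3 SD, ignoring values outside control-based bounds, cut at about 4.8% in these data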;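 also: value is the 4 h activation minus the activation read at time zero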
EDANS interf = EDANS fluorescence interference in dose response, no enzyme; shares compounds with proKLK7 act; EDANS-DABCYL peptide fluorescence interference; EC50, µM; 250 compounds, 20% hits;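 active = compounds that raise the fluorescence signal in this interference counterscreen, with EC50 at or below 10 µM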;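 also: intact quenched peptide substrate alone read at 355 nm excitation and 520 nm emission; signal is fluorescence gain from T0 to T4 after four hours at room temperature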
Large screens that a line does not name were inactive (follow-up assays come after a bar, where shown).

CCOC(=O)c1cc2c(=O)n3cccc(C)c3nc2n(Cc2ccco2)c1=NC(=O)c1ccccc1	proKLK7 act 24.3 (not shown: Neddyl block) | proKLK7 act conf 36.6 | EDANS interfere 36.1
CCC(C)(C)n1nnnc1CN(Cc1ccco1)Cc1cc2cc3c(cc2[nH]c1=O)OCO3	none (not shown: Tn6 DDE FP, Neddyl block, DDE Tn7 FP inh, proKLK7 act)
COCCNc1oc(-c2ccc(C)cc2)nc1C#N	none (not shown: Neddyl block)
Nc1nc(SCc2ccccc2)c2ncn(C3CCCCC3)c2n1	none
CC1CCN(C(=O)CN2c3cccc4cccc(c34)S2(=O)=O)CC1	Neddyl block active, proKLK7 act 17.5 | proKLK7 act conf inactive | EDANS interfere 7.1
Cc1ccccc1N1CC(C(=O)Nc2ccc(S(=O)(=O)NCC3CCCO3)cc2)CC1=O (stereo not drawn)	none
Nc1c(C(=O)OCC(=O)Nc2ccc(Cl)cc2[N+](=O)[O-])[nH]c(=O)[nH]c1=O	proKLK7 act 14 | proKLK7 act conf 136 | EDANS interfere 137
OCc1ccccc1-c1nc(NCC2CC2)nc2ccsc12	proKLK7 act 15 (not shown: Neddyl block) | proKLK7 act conf inactive | EDANS interfere 6.9
O=C(COC(=O)c1n[nH]c2ccccc12)Nc1ccccc1	none
Nc1ccc2nn(-c3ccc(F)cc3)nc2c1	proKLK7 act 45 (not shown: Neddyl block) | proKLK7 act conf 66 | EDANS interfere 77
COc1cccc(NC(=O)CNC(=O)Cn2cnc3sc4c(c3c2=O)CCCC4)c1	none
Nc1nc(Cl)nc2c1ncn2C1OCC(O)C(O)C1O (stereo not drawn)	none
Cc1ccc(C2Nc3ccccc3C(=O)N2CCCN2CCOCC2)cc1 (stereo not drawn)	proKLK7 act 23.5 (not shown: Neddyl block) | proKLK7 act conf inactive | EDANS interfere inactive
CCCCc1cc(=O)oc2cc(C)cc(OC(C)C(=O)O)c12 (stereo not drawn)	proKLK7 act 20 (not shown: Neddyl block) | proKLK7 act conf 31 | EDANS interfere 33
CCCN1CCC(=O)N(CCSc2ccc(NC(C)=O)cc2)CC1	none
CSc1cnc2c(N)nc(N(C)C)nc2n1	none
Cc1ccc(C2=CC(c3cccs3)n3nnnc3N2)cc1 (stereo not drawn)	none
COc1ccccc1C(=O)Oc1ccc2ccc(=O)oc2c1	proKLK7 act 356.2 (not shown: Neddyl block, MT1-MMP act inh) | proKLK7 act conf 692.8 | EDANS interfere 694.3
COC(=O)c1scc2c(=O)cc(C(F)(F)F)[nH]c12	proKLK7 act 59 (not shown: Neddyl block) | proKLK7 act conf 76 | EDANS interfere 83
C/C(=N\NC(=O)CSc1nc2ccccc2[nH]1)c1ccncc1	none
CCCN1C(=O)c2ccccc2NC1c1ccc(O)c(OCC)c1 (stereo not drawn)	proKLK7 act 14.1 (not shown: Neddyl block) | proKLK7 act conf inactive | EDANS interfere 6.7
N#CC(C#N)=Cc1c[nH]c(=O)c(C#N)c1Nc1ccccc1	proKLK7 act 62 | proKLK7 act conf 63 | EDANS interfere 62
COc1cc2c(cc1OC)CN(C(=O)Cc1ccccc1)CC2	none
C=CCNC(=O)c1cc2c(=O)n3cccc(C)c3nc2s1	none (not shown: Neddyl block)
C=CCn1c(SCC(=O)Nc2ccc(-c3nc4ccc(C)cc4s3)cc2)nnc1-c1ccccc1	proKLK7 act 26 (not shown: Neddyl block) | proKLK7 act conf 67 | EDANS interfere 67
O=C1NCCN1CCN1C(=O)c2ccccc2NC1c1ccccc1 (stereo not drawn)	proKLK7 act 20.4 (not shown: Neddyl block) | proKLK7 act conf 29.9 | EDANS interfere 33.0
CCNC(=O)Nc1ccc2c(c1)c(=O)n(C)n2Cc1ccc(Cl)cc1	proKLK7 act 27.7 (not shown: Neddyl block) | proKLK7 act conf 16.1 | EDANS interfere 26.1
COC(=O)c1ccc(C(=O)OC)c(NC(=O)Oc2ccccc2)c1	proKLK7 act 38 | proKLK7 act conf 75 | EDANS interfere 75
CC(=O)Nc1ccc2nc(-c3ccncc3)[nH]c2c1	proKLK7 act 21.7 (not shown: Neddyl block) | proKLK7 act conf 17.0 | EDANS interfere 21.4
Cc1nc2ccc(NC(=O)N3CCCCC3)cc2nc1C	proKLK7 act 35 (not shown: Neddyl block) | proKLK7 act conf 69 | EDANS interfere 57 | EDANS interf inactive
CCOCCCNC(=S)Nc1ccc2nc(N3CCCC3)cc(C)c2c1	proKLK7 act 17.2 (not shown: Neddyl block) | proKLK7 act conf inactive | EDANS interfere 12.2
CCCC1(C(=O)OCC)NC(c2ccc(N(C)C)cc2)C2C(=O)N(c3ccc(OCC)cc3)C(=O)C21 (stereo not drawn)	none
COc1ccc(OC)c(/C=C/C(=O)OCC(=O)NCc2ccco2)c1	Neddyl block active, proKLK7 act 22.9 | proKLK7 act conf 17.2 | EDANS interfere 13.5 | EDANS interf inactive
CCn1c(SCC(=O)Nc2ccc(C(=O)OC)cc2)nnc1-c1cccc(Cl)c1	none (no result: Neddyl block, MT1-MMP act inh, SKN-1 block)
O=C1Nc2ccc(S(=O)(=O)NCc3ccccn3)c3cccc1c23	proKLK7 act 16 (not shown: Neddyl block) | proKLK7 act conf 72 | EDANS interfere 72
CCC(=O)c1cc2c(C)cc(=O)oc2c(C)c1OC(=O)C(C)C	proKLK7 act 139 | proKLK7 act conf 155 | EDANS interfere 179
Cc1cc2cc3c(=O)[nH]c(=O)nc-3n(CC(O)C(O)C(O)CO)c2cc1C (stereo not drawn)	proKLK7 act 47.6 (not shown: Neddyl block) | proKLK7 act conf 61.4 | EDANS interfere 70.5
O=C(Nc1sc2c(c1C(=O)NCCCO)CCCC2)c1ccccc1	none
O=C(CCNC(=O)c1ccccc1)OCN1C(=O)c2ccccc2C1=O	none
Cc1cc(C)c2cc(C#N)c(NCCCNC(=O)CCC(=O)O)nc2c1	proKLK7 act 15.3 (not shown: Neddyl block) | proKLK7 act conf 20.3 | EDANS interfere 22.2
CN(C(=O)c1ccncc1)c1nnc(-c2ccccn2)s1	proKLK7 act 64.1 | proKLK7 act conf 88.2 | EDANS interfere 81.1
COc1ccccc1N1C(=O)c2ccccc2NC1C(OC)OC (stereo not drawn)	none (not shown: Neddyl block)

Screening data from PubChem.
